# Measurements as given in ChEMBL document CHEMBL5244263, “Studies on fragment-based design of allosteric inhibitors of human factor XIa” (Bioorg Med Chem, 2020).
# Active and inactive are the calls of the source. No cut-off for these calls is given here.
# Key:
# [1] = target: Plasma kallikrein (Homo sapiens) (UniProt P03952); test: Inhibition of Kallikrein in human plasma at 500 uM by chromogenic substrate hydrolysis assay; type: cell-free
# [2] = target: Chymotrypsinogen A (Bos taurus) (UniProt P00766); test: Inhibition of bovine alpha-chymotrypsin at 500 uM by chromogenic substrate hydrolysis assay
# [3] = target: Coagulation factor IX (Homo sapiens) (UniProt P00740); test: Inhibition of human FIXa at 500 uM by chromogenic substrate hydrolysis assay
# [4] = target: T1, Coagulation factor VII (Homo sapiens) (UniProt P08709); test: Inhibition of FVIIa (unknown origin) at 500 uM by chromogenic substrate hydrolysis assay
# T1 sequence (whole entry): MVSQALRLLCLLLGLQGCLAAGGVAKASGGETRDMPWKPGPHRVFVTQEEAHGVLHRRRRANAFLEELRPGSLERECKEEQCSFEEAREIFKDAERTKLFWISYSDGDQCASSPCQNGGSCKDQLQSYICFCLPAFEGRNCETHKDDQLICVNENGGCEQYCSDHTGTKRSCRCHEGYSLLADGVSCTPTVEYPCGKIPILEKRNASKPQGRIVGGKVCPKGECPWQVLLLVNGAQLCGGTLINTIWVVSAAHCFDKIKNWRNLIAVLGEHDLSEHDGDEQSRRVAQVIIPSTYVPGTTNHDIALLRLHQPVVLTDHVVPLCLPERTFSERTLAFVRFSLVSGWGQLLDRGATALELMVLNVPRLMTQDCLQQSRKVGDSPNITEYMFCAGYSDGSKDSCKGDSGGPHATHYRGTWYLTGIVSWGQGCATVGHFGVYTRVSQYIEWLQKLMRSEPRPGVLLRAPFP
# Homo sapiens [5] = species on record: Homo sapiens; test: Inhibition of human FXIa heparin-binding site of A3 domain harboring K252A,K253A,K255A mutant and heparin-binding site of catalytic domain harboring K529A,R530A,R532A,K535A,K539A mutant using S-2366 as chromogenic substrate preincubated with enzyme for 10 mins followed by substrate addition by spectrophotometric analysis relative to control
# Summary of the method: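 Recombinant hFXIa alanine mutants tested in 50 mM Tris-HCl pH 7.4, 150 mM NaCl, 0.1% PEG8000, 0.02% Tween80. Inhibitor and enzyme incubated 10 min at 37 °C, then S-2366 (345 μM final) added and residual activity read. IC50 and maximal inhibition efficacy (ΔY) obtained by nonlinear dose-response regression.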
# [6] = target: Coagulation factor X (Homo sapiens) (UniProt P00742); test: Inhibition of human FXa using methoxycarbonyl-D-cyclohexylglycyl-Gly-Arg-p-nitroanilide as substrate at 500 uM by chromogenic substrate hydrolysis assay
# Bos taurus [7] = species on record: Bos taurus; test: Inhibition of bovine trypsin using S-2222 as chromogenic substrate at 500 uM by chromogenic substrate hydrolysis assay
# [8] = target: Prothrombin (Homo sapiens) (UniProt P00734); test: Inhibition of human thrombin at 500 uM by chromogenic substrate hydrolysis assay
# Homo sapiens [9] = species on record: Homo sapiens; test: Selectivity for inhibition of human FXIa over FVIIa (unknown origin)
# Coagulation factor XI [10] = target: T2, Coagulation factor XI (Homo sapiens, UniProt P03951); test: Inhibition of human FXIa using S-2366 as chromogenic substrate preincubated with enzyme for 10 mins followed by substrate addition by spectrophotometric analysis
# Bos taurus [11] = species on record: Bos taurus; test: Inhibition of bovine trypsin using S-2222 as chromogenic substrate at >200 uM by chromogenic substrate hydrolysis assay
# Homo sapiens [12] = species on record: Homo sapiens; test: Selectivity for inhibition of human FXIa over human FXa
# [13] = target: Coagulation factor X (Homo sapiens) (UniProt P00742); test: Inhibition of human FXa using methoxycarbonyl-D-cyclohexylglycyl-Gly-Arg-p-nitroanilide as substrate at >200 uM by chromogenic substrate hydrolysis assay
# [14] = Selectivity for inhibition of human FXIa over bovine alpha-chymotrypsin
# [15] = Selectivity for inhibition of human FXIa over bovine trypsin
# Coagulation factor XI [16] = target: T2, Coagulation factor XI; test: Inhibition of human FXIa using S-2366 as chromogenic substrate preincubated with enzyme for 10 mins followed by substrate addition by spectrophotometric analysis relative to control; parameters: concentration or dose not given beside the values
# Summary of the method: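 hFXIa (0.765 nM final) preincubated with inhibitor or reference solution for 10 min at 37 °C in pH 7.4 buffer (50 mM Tris-HCl, 150 mM NaCl, 0.1% PEG8000, 0.02% Tween80). S-2366 (345 μM final) then added, and residual activity read on a microplate reader.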
# Homo sapiens [17] = species on record: Homo sapiens; test: Selectivity for inhibition of human FXIa over human thrombin
# Homo sapiens [18] = species on record: Homo sapiens; test: Selectivity for inhibition of human FXIa over Kallikrein in human plasma; type: cell-free
# Homo sapiens [19] = species on record: Homo sapiens; test: Selectivity for inhibition of human FXIa over human FIXa
# Coagulation factor XI [20] = target: T2, Coagulation factor XI; test: Binding affinity to active site dansylated human DEGR-FXIa assessed as hyperbolic interaction by measuring change in fluorescence intensity by fluorescence based analysis
# Summary of the method: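 Titration of sulfated QAOs into 250 nM active-site dansylated hFXIa–DEGR in 50 mM Tris-HCl pH 7.4, 150 mM NaCl, 0.1% PEG8000, 37 °C. Emission monitored at 547 nm (excitation 345 nm). ΔFMAX, Hill coefficient n and KD obtained by nonlinear regression, using either the Hill equation or a standard hyperbolic equation. Error ±1 SE.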
# Coagulation factor XI [21] = target: T2, Coagulation factor XI; test: Binding affinity to active site dansylated human DEGR-FXIa assessed as maximal change in fluorescence intensity by fluorescence based analysis
# Summary of the method: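 Dansyl fluorescence titration: aliquots of sulfated QAO added to 250 nM hFXIa–DEGR in 50 mM Tris-HCl pH 7.4, 150 mM NaCl, 0.1% PEG8000 at 37 °C. Emission read at 547 nm with excitation at 345 nm. ΔFMAX, Hill coefficient and KD come from nonlinear regression fits, using the Hill equation or a standard hyperbolic equation. Error is ±1 SE.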
# Coagulation factor XI [22] = target: T2, Coagulation factor XI; test: Binding affinity to active site dansylated human DEGR-FXIa assessed as change in fluorescence intensity by fluorescence based analysis
# Sequence of Coagulation factor IX (Homo sapiens) (P00740 47-191 limits assumed): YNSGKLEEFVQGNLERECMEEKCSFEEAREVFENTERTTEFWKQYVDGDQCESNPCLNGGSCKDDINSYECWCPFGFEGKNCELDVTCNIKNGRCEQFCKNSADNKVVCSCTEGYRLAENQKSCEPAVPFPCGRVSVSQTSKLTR
# Sequence of Coagulation factor IX (Homo sapiens) (P00740 227-461 limits assumed): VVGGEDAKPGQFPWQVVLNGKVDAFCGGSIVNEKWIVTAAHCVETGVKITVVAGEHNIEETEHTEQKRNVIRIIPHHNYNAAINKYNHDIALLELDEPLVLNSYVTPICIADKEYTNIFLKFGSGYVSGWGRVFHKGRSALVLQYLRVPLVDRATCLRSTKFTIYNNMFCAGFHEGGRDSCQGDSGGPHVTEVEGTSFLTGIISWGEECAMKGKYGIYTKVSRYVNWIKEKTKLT
# Sequence of Coagulation factor X (Homo sapiens) (P00742 41-179 limits assumed): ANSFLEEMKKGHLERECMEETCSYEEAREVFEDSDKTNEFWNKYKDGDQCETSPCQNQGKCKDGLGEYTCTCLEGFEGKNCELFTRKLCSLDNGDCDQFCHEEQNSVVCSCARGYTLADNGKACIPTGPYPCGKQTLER
# Sequence of Coagulation factor X (Homo sapiens) (P00742 235-488 limits assumed): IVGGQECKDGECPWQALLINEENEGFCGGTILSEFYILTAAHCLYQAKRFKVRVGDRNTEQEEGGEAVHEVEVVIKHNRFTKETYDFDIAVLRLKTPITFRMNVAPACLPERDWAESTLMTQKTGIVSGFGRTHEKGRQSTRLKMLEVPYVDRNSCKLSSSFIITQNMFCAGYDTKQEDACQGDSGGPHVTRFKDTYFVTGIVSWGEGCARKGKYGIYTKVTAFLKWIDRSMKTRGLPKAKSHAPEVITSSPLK
# Sequence of Plasma kallikrein (Homo sapiens) (P03952 20-390 limits assumed): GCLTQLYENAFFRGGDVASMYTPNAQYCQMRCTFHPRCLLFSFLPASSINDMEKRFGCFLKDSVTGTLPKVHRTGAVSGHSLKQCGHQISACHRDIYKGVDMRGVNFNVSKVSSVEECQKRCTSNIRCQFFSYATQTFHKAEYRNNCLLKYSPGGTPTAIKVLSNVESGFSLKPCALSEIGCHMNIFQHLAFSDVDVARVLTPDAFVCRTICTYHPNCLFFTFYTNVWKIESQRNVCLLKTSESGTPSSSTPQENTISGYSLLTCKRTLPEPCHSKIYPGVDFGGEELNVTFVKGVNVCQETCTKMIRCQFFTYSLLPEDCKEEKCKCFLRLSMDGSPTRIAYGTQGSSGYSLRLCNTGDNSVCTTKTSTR
# Sequence of Plasma kallikrein (Homo sapiens) (P03952 391-638 limits assumed): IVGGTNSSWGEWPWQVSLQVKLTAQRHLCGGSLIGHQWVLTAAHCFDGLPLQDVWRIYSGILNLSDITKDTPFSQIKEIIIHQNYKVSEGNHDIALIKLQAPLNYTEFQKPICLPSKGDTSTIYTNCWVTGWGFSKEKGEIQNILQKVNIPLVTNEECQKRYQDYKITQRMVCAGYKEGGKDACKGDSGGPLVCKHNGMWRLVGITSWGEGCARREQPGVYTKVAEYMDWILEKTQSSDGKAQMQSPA
# T2 sequence (P03951 19-387 limits assumed): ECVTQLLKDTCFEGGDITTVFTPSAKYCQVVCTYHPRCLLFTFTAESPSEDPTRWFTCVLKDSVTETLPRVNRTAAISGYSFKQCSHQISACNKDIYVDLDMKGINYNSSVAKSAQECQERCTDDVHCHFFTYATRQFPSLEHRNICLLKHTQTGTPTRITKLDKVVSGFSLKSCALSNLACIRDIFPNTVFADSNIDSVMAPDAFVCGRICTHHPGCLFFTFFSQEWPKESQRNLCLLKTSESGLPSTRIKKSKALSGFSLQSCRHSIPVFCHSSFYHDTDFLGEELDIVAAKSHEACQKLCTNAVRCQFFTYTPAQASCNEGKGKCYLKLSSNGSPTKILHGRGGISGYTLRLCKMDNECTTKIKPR
# T2 sequence (P03951 388-625 limits assumed): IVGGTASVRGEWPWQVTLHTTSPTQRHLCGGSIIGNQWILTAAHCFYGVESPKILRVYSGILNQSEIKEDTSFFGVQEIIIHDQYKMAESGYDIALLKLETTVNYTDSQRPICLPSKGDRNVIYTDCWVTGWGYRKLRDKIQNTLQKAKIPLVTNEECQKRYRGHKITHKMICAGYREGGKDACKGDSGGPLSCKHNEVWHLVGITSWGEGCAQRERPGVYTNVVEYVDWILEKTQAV
Compound,inhibition [1],inhibition [2],inhibition [3],inhibition [4],inhibition [6],inhibition (Bos taurus [7]),inhibition [8],Selectivity ratio (Homo sapiens [9]),IC50 (Coagulation factor XI [10]) [µM],Selectivity ratio (Homo sapiens [12]),Selectivity ratio [14],Selectivity ratio [15],inhibition (Coagulation factor XI [16]) [%],Selectivity ratio (Homo sapiens [17]),Selectivity ratio (Homo sapiens [18]),Selectivity ratio (Homo sapiens [19]),other results
O=c1c2ccccc2nc(-c2ccc(OS(=O)(=O)O)cc2)n1CCCCCCCCCn1c(-c2ccc(OS(=O)(=O)O)cc2)nc2ccccc2c1=O,inactive,inactive,inactive,inactive,inactive,inactive,inactive,,,,,,,,,,inhibition (Homo sapiens [5]): 105%
O=c1c2ccccc2nc(-c2ccc(OS(=O)(=O)O)cc2)n1CCCCCCCCCCCn1c(-c2ccc(OS(=O)(=O)O)cc2)nc2ccccc2c1=O,inactive,inactive,inactive,inactive,,,inactive,> 63,14.5,> 25,> 63,> 25,96,> 63,> 63,> 63,inhibition (Bos taurus [11]): Active; inhibition [13]: Active
O=c1[nH]c(-c2ccc(OS(=O)(=O)O)cc2)nc2ccccc12,,,,,,,,,375,,,,,,,,Activity (Coagulation factor XI [20]): Active; Activity (Coagulation factor XI [21]): -34%; Kd (Coagulation factor XI [22]): 365 µM
O=c1c2ccccc2nc(-c2ccc(OS(=O)(=O)O)cc2)n1CCCCCCCn1cc(Cn2c(-c3ccc(OS(=O)(=O)O)cc3)nc3ccccc3c2=O)nn1,inactive,inactive,inactive,inactive,inactive,inactive,inactive,> 63,51,> 63,> 63,> 63,103,> 63,> 63,> 63,
O=c1c2ccccc2nc(-c2ccc(OS(=O)(=O)O)cc2)n1CCCCCCn1c(-c2ccc(OS(=O)(=O)O)cc2)nc2ccccc2c1=O,inactive,inactive,inactive,inactive,inactive,inactive,inactive,> 63,34,> 63,> 63,> 63,87,> 63,> 63,> 63,
O=c1c2ccccc2nc(-c2ccc(OS(=O)(=O)O)cc2)n1CCCCCCCCCCn1cc(Cn2c(-c3ccc(OS(=O)(=O)O)cc3)nc3ccccc3c2=O)nn1,inactive,inactive,inactive,inactive,inactive,inactive,inactive,> 63,22,> 63,> 63,> 63,112,> 63,> 63,> 63,
O=c1c2ccccc2nc(-c2ccc(OS(=O)(=O)O)cc2)n1CCCCCn1c(-c2ccc(OS(=O)(=O)O)cc2)nc2ccccc2c1=O,inactive,inactive,inactive,inactive,inactive,inactive,inactive,> 63,49,> 63,> 63,> 63,92,> 63,> 63,> 63,
O=c1c2ccccc2nc(-c2cccc(OS(=O)(=O)O)c2)n1Cc1ccc(Cn2c(-c3cccc(OS(=O)(=O)O)c3)nc3ccccc3c2=O)cc1,inactive,inactive,inactive,inactive,inactive,inactive,inactive,> 63,248,> 63,> 63,> 63,100,> 63,> 63,> 63,
O=c1c2ccccc2nc(-c2ccc(OS(=O)(=O)O)cc2)n1CCCCCCCCn1c(-c2ccc(OS(=O)(=O)O)cc2)nc2ccccc2c1=O,inactive,inactive,inactive,inactive,inactive,inactive,inactive,> 63,20,> 63,> 63,> 63,81,> 63,> 63,> 63,
O=c1c2ccccc2nc(-c2ccc(OS(=O)(=O)O)cc2)n1CCCCCCCCCCn1c(-c2ccc(OS(=O)(=O)O)cc2)nc2ccccc2c1=O,inactive,inactive,inactive,inactive,,,inactive,> 63,16.6,> 25,> 63,> 25,95,> 63,> 63,> 63,inhibition (Bos taurus [11]): Active; inhibition [13]: Active
